The text below walks through data of paper PMC8717467 (Chemical biology & drug design, 2020).

Bridge positions count the residues as written; N and C are the ends. Peptide text beside a SMILES is read from it.

For data set [1], the system named is adhesion between CD2 protein-expressing T cells and CD58 protein overexpressing Caco-2 cells. The note with it: read-out: IC50 in cell adhesion assay, Jurkat/T cells and epithelial cells such as Caco-2 and OVCAR-3, ref A. Gokhale et al., 2011, 2013, A. S. Gokhale et al., 2015; cited from earlier work.
In data set [2] the test system is lymph node cells from type II collagen-immunized HLA-DQ8 mice. As to conditions: ref A. Gokhale et al., 2013; A. S. Gokhale et al., 2015; cited from earlier work.
Data set [3] is described as follows: Thermal stability. Type of data set: physicochemical. The gist of the method: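 CD spectra of the peptide in water were recorded from 25 to 85 °C in 5 °C steps, 4 scans per temperature, 185–320 nm. Samples from 25, 55 and 85 °C were checked by mass spectrometry. Separately, peptide was incubated 30 min at 25, 55 or 85 °C, then run on C-18 HPLC and reported as relative peak area from triplicate experiments.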

Data set [4] addresses T1, adhesion between Jurkat cells (CD2) and OVCAR-3 cells (CD58) (Homo sapiens, UniProt P19256).
T1 sequence (P19256 29-250): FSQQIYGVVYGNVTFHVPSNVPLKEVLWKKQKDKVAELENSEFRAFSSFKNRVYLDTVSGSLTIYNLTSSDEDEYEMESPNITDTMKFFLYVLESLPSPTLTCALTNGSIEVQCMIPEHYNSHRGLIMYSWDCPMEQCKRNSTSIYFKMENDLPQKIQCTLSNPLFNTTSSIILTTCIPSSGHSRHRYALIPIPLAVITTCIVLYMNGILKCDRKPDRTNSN
T1 sequence (P06729 25-351 partner): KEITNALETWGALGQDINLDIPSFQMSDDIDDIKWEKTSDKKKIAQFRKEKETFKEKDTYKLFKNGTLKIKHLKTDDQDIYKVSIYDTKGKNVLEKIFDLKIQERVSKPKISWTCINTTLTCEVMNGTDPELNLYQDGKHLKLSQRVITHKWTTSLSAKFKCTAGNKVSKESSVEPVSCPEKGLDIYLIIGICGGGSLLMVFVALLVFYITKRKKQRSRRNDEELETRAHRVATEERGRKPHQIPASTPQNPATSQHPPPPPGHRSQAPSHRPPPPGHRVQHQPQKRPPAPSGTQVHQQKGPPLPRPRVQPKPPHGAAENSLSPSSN
As to conditions: read-out: IC50, Jurkat cell-OVCAR-3 cell adhesion assay.

A short description of data set [5]: Chemical stability in buffers of different pH. Type of data set: physicochemical. The note with it: pH 1.5, 7.4 and 9.6 buffers, 30 days, HPLC, zero time peak area = 100%.
Data set [6] concerns T cell proliferation of lymph node cells from peptide-immunized DQ8 mice. Briefly: Immunogenicity studies. Type of data set: in vivo. As to conditions: LNC T-cell proliferation 10 days after immunization. Put shortly: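 HLA-DQ8 mice were immunized with 200 μL of test peptide at 50 μg/mL. Ten days later, lymph nodes were harvested and made into single-cell suspensions. The lymph node cells were challenged in vitro with a range of peptide concentrations to measure T-cell proliferation. ConA (1 μg/mL) served as positive control. Results are stimulation index versus peptide concentration; an index above 2 counted as positive.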

For data set [7], the target named is T2, adhesion between Jurkat cells (CD2 protein) and HFLS-RA cells (CD58 protein) (Homo sapiens, UniProt P19256).
T2 sequence (P19256 29-250): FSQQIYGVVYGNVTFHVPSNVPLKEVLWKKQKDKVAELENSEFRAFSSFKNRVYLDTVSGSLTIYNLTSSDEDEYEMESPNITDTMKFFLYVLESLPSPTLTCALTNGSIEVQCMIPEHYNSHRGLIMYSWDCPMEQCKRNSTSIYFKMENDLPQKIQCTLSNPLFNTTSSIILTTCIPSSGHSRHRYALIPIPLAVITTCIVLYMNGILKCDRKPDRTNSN
T2 sequence (P06729 25-351 partner): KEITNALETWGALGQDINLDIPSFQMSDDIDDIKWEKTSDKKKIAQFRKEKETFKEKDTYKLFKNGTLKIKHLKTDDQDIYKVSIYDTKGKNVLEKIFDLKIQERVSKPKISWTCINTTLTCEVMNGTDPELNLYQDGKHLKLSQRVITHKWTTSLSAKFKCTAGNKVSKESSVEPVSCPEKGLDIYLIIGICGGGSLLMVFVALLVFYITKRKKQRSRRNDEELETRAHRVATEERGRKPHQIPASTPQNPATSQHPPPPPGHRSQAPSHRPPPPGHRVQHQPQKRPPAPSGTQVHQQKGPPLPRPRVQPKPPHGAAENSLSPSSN
The note with it: read-out: IC50, Jurkat cell - HFLS-RA cell adhesion assay.

The target in data set [8] is T3, CD58 adhesion domain (Homo sapiens, UniProt P19256).
T3 chain: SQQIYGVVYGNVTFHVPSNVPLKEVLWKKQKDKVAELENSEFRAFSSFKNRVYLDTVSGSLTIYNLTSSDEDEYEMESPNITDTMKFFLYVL
The data set can be described thus: SPR. A general note: In SPR one partner is held on a chip, and binding of the other changes the refractive index at the surface.

As for `CC[C@H](C)[C@@H]1NC(=O)[C@H](CC(=O)O)NC(=O)[C@H](CC(=O)O)NC(=O)[C@@H]2CCCN2C(=O)[C@H]2CCCN2C(=O)[C@H](CC(=O)O)NC(=O)[C@H](Cc2ccc(O)cc2)NC(=O)[C@H]([C@@H](C)CC)NC(=O)[C@H](CO)NC(=O)[C@H](CCCCN)NC1=O` [Peptide 6], the IC50 in data set [1] is 6.9 nM. For the same molecule, in data set [2], the “T cell immune response in cells derived from transgenic mice that develop arthritis” value is recorded as “suppress the T cell immune response”.

Consider `C[C@@H]1NC(=O)[C@@H]2CSSC[C@H](NC(=O)[C@H](CC(=O)O)NC(=O)[C@H](CC(=O)O)NC(=O)CNC(=O)[C@H](CC(=O)O)NC(=O)[C@H](Cc3ccc(O)cc3)NC1=O)C(=O)N[C@@H](CCCCN)C(=O)N[C@@H](CO)C(=O)N[C@@H](C)C(=O)N1CCC[C@H]1C(=O)N1CCC[C@H]1C(=O)N[C@@H](CO)C(=O)N2` [SFTI-a1] (cyclo(APPSCAYDGDDCKS); disulfide 5-12), for which the “Thermal stability: change of CD spectra with temperature” value in data set [3] (in water, 25 to 85 °C in 5 °C steps, CD) is listed as “not significantly changed”. Further, the “Thermal stability: change in HPLC peak area” value in data set [3] (incubated at 55 and 85 °C for 30 min, HPLC C-18, triplicate experiments) is given as “no significant change in HPLC peak area”. For the same molecule, the “Thermal stability: mass spectrometric analysis” value in data set [3] (samples incubated at different temperatures (25, 55, 85 °C) in solution) is “no change in its mass”. For the same molecule, the IC50 in data set [4] is 23.3 ± 4.62 nM; in data set [7], 37.2 ± 1.02 nM. In data set [5], the “Chemical stability: degradation in buffers” value is reported as “not degraded significantly”. In addition, the Immunogenicity entry in data set [6] is given as “not immunogenic”.

B1: SFTI-a1 (peptide)
chain: cyclo(CKSAPPSCAYDGDD)
modifications: disulfide 1-8
SMILES: C[C@@H]1NC(=O)[C@@H]2CSSC[C@H](NC(=O)[C@H](CC(=O)O)NC(=O)[C@H](CC(=O)O)NC(=O)CNC(=O)[C@H](CC(=O)O)NC(=O)[C@H](Cc3ccc(O)cc3)NC1=O)C(=O)N[C@@H](CCCCN)C(=O)N[C@@H](CO)C(=O)N[C@@H](C)C(=O)N1CCC[C@H]1C(=O)N1CCC[C@H]1C(=O)N[C@@H](CO)C(=O)N2
Regarding B1, the Kd (usually the free concentration of one partner at which half of the binding sites on the other are occupied at equilibrium, for simple one-to-one binding) in data set [8] stood at 320 nM.
